According to paper PMC5434479 (Inorganic Chemistry, 2017):
Like-named read-outs stand apart in the source and are kept apart here. Blank lines part the entries; values can stand above or below the compound they belong to.

Columns and labels:
[1] = test system: human promyelocytic leukemia (HL60) cells; assay: MTS antiproliferation assay, HL60 cells; type: cell-based; details: for IC50: read-out: IC50 ± SE; for cell viability: HL60, 1 μM; for cell viability / inhibition of HL60 cell proliferation (in words): 72 h; for inhibition of HL60 cell proliferation (in words): HL60, 10 μM
Outline: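 HL60 cells were kept in RPMI 1640 with 10% FCS, 2 mM L-glutamine and penicillin/streptomycin at 37 °C, 5% CO2, and seeded at 3 × 10^4 per 100 μL. Compound predissolved in DMSO was diluted 100-fold into wells (1% DMSO final). Wells received 10 or 1 μM, or a concentration series, in triplicate for 72 h. MTS reagent was added for 4 h, then absorbance read at 490 nm. Screening data were averaged over three experiments; IC50 calculated.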

[2] = test system: human breast adenocarcinoma (MCF-7) cells; assay: MTS antiproliferation assay, MCF-7 cells; type: cell-based; details: for IC50: read-out: IC50 ± SE
Outline: (§1)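 Culture was at 37 °C, 5% CO2: A549 in RPMI 1640, MCF-7 and MRC-5 in DMEM, each with 10% FCS, 2 mM L-glutamine and penicillin/streptomycin. Seeding per 100 μL was 8 × 10^3 (A549, MCF-7) or 2 × 10^3 (MRC-5). Compound in DMSO was diluted 100-fold into wells (1% DMSO final), tested at several concentrations in triplicate for 72 h. MTS reagent was added for 4 h, then A490 read; IC50 calculated.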

[3] = test system: human lung adenocarcinoma epithelial (A549) cells; assay: MTS antiproliferation assay, A549 cells; type: cell-based; details: for IC50: read-out: IC50 ± SE
Outline: as §1

[4] = test system: human fetal lung fibroblast (MRC-5) cells; assay: MTS antiproliferation assay, MRC-5 healthy fibroblasts; type: cell-based; details: for IC50: read-out: IC50 ± SE; for times less toxic toward healthy fibroblasts (MRC-5) than toward HL60 and MCF-7: MRC-5 versus HL60 and MCF-7
Outline: as §1

A549 cells = assay: Cellular uptake, gold content by ICP-MS, A549 cells; type: cell-based, human; details: A549, 10 μM, 6 h
MCF-7 cells = assay: Cellular uptake, gold content by ICP-MS, MCF-7 cells; type: cell-based, human; details: MCF-7, 1 μM, 6 h
[5] = Reaction with glutathione monitored by 1H NMR; type: physicochemical; details: equimolar GSH (10 mM) in DMSO-d6, room temperature, 6 days
[6] = test system: G-quadruplex-forming sequence from the human telomere (hTeloG); assay: FRET DNA-melting assay, hTeloG; type: binding; details: hTeloG G-quadruplex 0.2 μM, 50 equiv (10 μM), pH 7.2
Outline: (§2)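 FAM/TAMRA-labelled oligonucleotides were annealed in 10 mM sodium cacodylate with 100 mM NaCl. Buffer was pH 5.5 and 6.0 for hTeloC and pH 7.2 for hif-1α, hTeloG and duplex. Final DNA was 0.2 μM, with compound added at 1:10 by volume. DMSO-matched DNA controls ran in each run. Melting curves were recorded by real-time PCR machine, excitation 470 nm and detection 510 nm. Mean and SD of three experiments.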

[7] = test system: human telomeric i-motif sequence (hTeloC); assay: FRET DNA-melting assay, hTeloC; type: binding; details: pH 5.5 and pH 6.0; for interaction in preliminary screening (in words): hTeloC i-motif 0.2 μM, 50 equiv (10 μM); for stabilization of telomeric i-motif, pH 6.0 versus pH 5.5 (in words): hTeloC
Outline: as §2

[8] = test system: i-motif-forming sequence from the promoter region of the oncogene hif-1α; assay: FRET DNA-melting assay, hif-1α i-motif; type: binding; details: hif-1α i-motif 0.2 μM, 50 equiv (10 μM), pH 7.2
Outline: as §2

[9] = molecular target: MDM2–p53 interaction (human MDM2 protein, residues 17–125) (Homo sapiens, UniProt Q00987); assay: Fluorescence polarization assay of MDM2–p53 interaction; type: binding; details: for disruption of MDM2–p53 interaction in screening (in words): 100 μM
Chain of MDM2–p53 interaction (human MDM2 protein, residues 17–125) (Q00987 17-125): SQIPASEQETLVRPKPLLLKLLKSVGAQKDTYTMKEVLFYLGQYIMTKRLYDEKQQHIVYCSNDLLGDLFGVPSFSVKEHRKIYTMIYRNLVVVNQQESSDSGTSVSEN
Outline: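 Compound in DMSO was added at 1:10. Positive control was wild-type p53 peptide (15–27) at 400 μM final, negative control DMSO, each in triplicate. Plates were incubated 30 min at room temperature and read by polarisation at 490/520 nm, with total fluorescence checked. IC50 came from log(inhibitor) versus response, variable slope.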

MDM2 = MDM2 (Homo sapiens, UniProt Q00987); assay: STD NMR binding to MDM2; details: 13.5 μM MDM2, 500 μM compound, 1% DMSO-d6, 25 °C
Chain of MDM2 (Q00987 whole entry): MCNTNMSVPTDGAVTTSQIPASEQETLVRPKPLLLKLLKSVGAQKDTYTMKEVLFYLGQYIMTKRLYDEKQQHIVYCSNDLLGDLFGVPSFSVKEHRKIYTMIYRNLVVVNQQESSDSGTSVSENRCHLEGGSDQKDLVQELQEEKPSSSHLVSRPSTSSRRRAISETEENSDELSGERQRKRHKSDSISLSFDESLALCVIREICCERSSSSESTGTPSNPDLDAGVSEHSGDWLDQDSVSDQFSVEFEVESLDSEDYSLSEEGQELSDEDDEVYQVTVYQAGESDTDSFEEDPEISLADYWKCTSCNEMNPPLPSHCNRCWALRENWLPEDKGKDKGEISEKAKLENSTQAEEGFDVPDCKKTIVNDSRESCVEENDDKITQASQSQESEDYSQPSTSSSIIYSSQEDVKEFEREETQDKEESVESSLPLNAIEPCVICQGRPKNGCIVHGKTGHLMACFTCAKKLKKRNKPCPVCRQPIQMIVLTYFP
Outline: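 STD NMR at 800 MHz used a pseudo-2D sequence with spoil pulses. Protein was saturated by cascades of 49 ms Gaussian pulses, 1 ms apart, on-resonance at 0 ppm and off-resonance at 40 ppm. Saturation lasted 4 s for binding detection and 0.5 s for epitope mapping, 1024 scans each. Blank runs without protein were done. Epitope values were normalised to the most intense proton as 100%.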

double-stranded DNA = assay: FRET DNA-melting assay, double-stranded DNA; type: binding; details: double-stranded DNA 0.2 μM, 50 equiv (10 μM), pH 7.2
Outline: as §2

Compound: N.N.[Cl][Pt][Cl] [cisplatin, cis-diamminedichloroplatinum(II), reference compound]
IC50 ([1]; HL60, 72 h incubation, MTS): 3.7 ± 0.25 µM
IC50 ([2]; MCF-7, 72 h incubation, MTS): 21.2 ± 3.9 µM
IC50 ([3]; A549, 72 h incubation, MTS): 33.7 ± 3.7 µM
IC50 ([4]; MRC-5, 72 h incubation, MTS): 10.7 ± 3 µM

Compound: [(C^N^pz^N)Au(1,3,7,9-tetramethylxanthin-8-ylidene)]BF4 [Compound 3]
cell viability [1]: nontoxic
inhibition of HL60 cell proliferation (in words) [1]: completely inhibited cell proliferation
IC50 ([1]; HL60, 72 h incubation, MTS): 4.05 ± 0.43 µM
IC50 ([2]; MCF-7, 72 h incubation, MTS): 7.9 ± 0.13 µM
IC50 ([3]; A549, 72 h incubation, MTS): > 50 µM
times less toxic toward healthy fibroblasts (MRC-5) than toward HL60 and MCF-7 [4]: 2–4
IC50 ([4]; MRC-5, 72 h incubation, MTS): 17.6 ± 1.9 µM
cell uptake (in words) (A549 cells): poorly taken up
cell uptake (in words) (MCF-7 cells): poorly taken up
interaction in preliminary screening (in words) [6]: good interactions
interaction in preliminary screening (in words) [7]: good interactions
stabilization of telomeric i-motif, pH 6.0 versus pH 5.5 (in words) [7]: does not show any particular difference
interaction in preliminary screening (in words) [8]: good interactions
disruption of MDM2–p53 interaction in screening (in words) [9]: only compounds 1 and 2 appeared to disrupt

Continued, in another order:

IC50 ([1]; Homo sapiens, HL-60, 72 h): 0.98 ± 0.07 µM
IC50 ([2]; Homo sapiens, MCF7, 72 h): 0.42 ± 0.13 µM
IC50 ([3]; Homo sapiens, A549, 72 h): > 50 µM
Compound: Nc1nc2nc[nH]c2c(=S)[nH]1 [Compound 6-TG, 6-thioguanine, reference compound]
IC50 ([4]; Homo sapiens, MRC5, 72 h): > 50 µM
IC50 ± SE ([4]; MRC-5, 72 h incubation, MTS): nontoxic

IC50 ([1]; HL60, 72 h incubation, MTS): 0.31 ± 0.15 µM
IC50 ([2]; MCF-7, 72 h incubation, MTS): 0.56 ± 0.02 µM
IC50 ([3]; A549, 72 h incubation, MTS): 7.8 ± 1.3 µM
cell uptake (in words) (A549 cells): much higher uptake
intracellular gold concentration, times higher than that of 1 (A549 cells): ~4
intracellular gold concentration, times higher than that of 3 (A549 cells): ~11
cell uptake (in words) (MCF-7 cells): highest concentrations
stability toward GSH [5]: high stability
IC50 ([9]; 10 nM HDM2 and tagged peptide, pH 7.4): 31.1 ± 1.1 µM
binding to MDM2 in solution (in words) (MDM2): clearly confirmed the binding
Compound: [(C^N^pz^N)Au(1,3-dimethylbenzimidazol-2-ylidene)]PF6 [Compound 2]
cell viability [1]: 22%
inhibition of HL60 cell proliferation (in words) [1]: completely inhibited cell proliferation
times more potent than 3 ([2]; MCF-7, ratio of IC50 values): up to 14
times more toxic than (benzimidazolylidene)AuCl ([2]; MCF-7, comparator value ref 44): more than 10
times more toxic than cisplatin ([3]; A549, ratio of IC50 values): 4
toxicity relative to (benzimidazolylidene)AuCl ([3]; A549, comparator value ref 25b): more than twice as toxic
times less toxic toward healthy fibroblasts (MRC-5) than toward HL60 and MCF-7 [4]: 2–4
IC50 ([4]; MRC-5, 72 h incubation, MTS): 1.4 ± 0.4 µM
interaction in preliminary screening (in words) [6]: good interactions
interaction in preliminary screening (in words) [7]: good interactions
stabilization of telomeric i-motif, pH 6.0 versus pH 5.5 (in words) [7]: stabilize the telomeric i-motif structure at pH 6.0 more efficiently than at pH 5.5
interaction in preliminary screening (in words) [8]: good interactions
disruption of MDM2–p53 interaction in screening (in words) [9]: appeared to disrupt the MDM2–p53 interaction

IC50 ([1]; HL60, 72 h incubation, MTS): 0.9 ± 0.22 µM
IC50 ([2]; MCF-7, 72 h incubation, MTS): 0.78 ± 0.11 µM
IC50 ([3]; A549, 72 h incubation, MTS): 29 ± 1.8 µM
Compound: (C^N^pz^N)Au(6-thioguanine) [Compound 4]
cell viability [1]: 60%
inhibition of HL60 cell proliferation (in words) [1]: completely inhibited cell proliferation
IC50 ([4]; MRC-5, 72 h incubation, MTS): 4.3 ± 0.7 µM
interaction in preliminary screening (in words) [6]: did not show any interaction
interaction in preliminary screening (in words) [7]: did not show any interaction
interaction in preliminary screening (in words) [8]: did not show any interaction
interaction in preliminary screening (in words) (double-stranded DNA): did not show any interaction
